The target of series [1] is Ribosomal protein S6 kinase (Homo sapiens) (UniProt P51812+Q9UBS0+O75676+Q15349+O75582+P23443+Q9UK32+Q15418). Briefly: Inhibition of SK6 (unknown origin) at 1 uM by proQinase-based assay relative to control. Format: protein assay.
Series [2] can be described thus: Stability in mouse plasma assessed as compound remaining at 5 uM after 1 hr by LC/MS analysis. As to conditions: read-out: Stability. Format: ADME, cell-free. In a few lines: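 Compound at 5 µM incubated 1 h at 37 °C in human or mouse plasma; percentage remaining quantified by LC/MS.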
Another series in a line: in vitro. To be noted: human, liver microsomes. (In general: Microsomes from liver hold many membrane-bound enzymes, among them those of drug oxidation.)

This note sets out measurements from ChEMBL document CHEMBL4480410, “Targeting the MKK7-JNK (Mitogen-Activated Protein Kinase Kinase 7-c-Jun N-Terminal Kinase) Pathway with Covalent Inhibitors” (J Med Chem, 2019).

The structures appear in SMILES notation. Bounds are passed on as bounds.

`C=CC(=O)N1CCC[C@@H](n2nc(-c3cn(-c4ccc(C(C)=O)cc4)nn3)c3c(N)ncnc32)C1` gave an inhibition in series [1] above 50%. In series [2], the remaining at 1 h, 5 µM was determined as 70.4%. The same molecule gave a microsomal CLint at 1 h, 3 µM in the series “in vitro” of 154 µL/min/mg.

What is called inhibition is the drop in the measured response relative to a control, in per cent. High values mean strong suppression, low ones little suppression. For orientation: microsomal CLint means the rate of metabolic loss divided by the concentration. A higher microsomal CLint goes with faster metabolism.
